Activity, MIC and Ratio data for seven molecules are collected here from ChEMBL document CHEMBL4814052, “Isatin-derived azoles as new potential antimicrobial agents: Design, synthesis and biological evaluation” (2021).

Assay [1] has as its system Escherichia coli. The assay can be described thus: Antibacterial activity against Escherichia coli ATCC 25922 measured after 6 passages by broth microdilution method. Type of assay: functional, organism-based.
In assay [2] the test system is Staphylococcus aureus. The assay can be described thus: Antibacterial activity against Staphylococcus aureus ATCC 29213 by broth microdilution method. Type of assay: functional. (In general: In broth dilution the organism is exposed to a series of concentrations in liquid medium.)
In assay [3] the test system is Staphylococcus aureus. The assay can be described thus: Antibacterial activity against Staphylococcus aureus ATCC 25923 by broth microdilution method. The class given is functional.
For assay [4], the system named is Staphylococcus aureus. The assay can be described thus: Antibacterial activity against methicillin resistant Staphylococcus aureus by broth microdilution method. The class given is functional.
In assay [5] the test system is Enterococcus faecalis. The assay can be described thus: Antibacterial activity against Enterococcus faecalis by broth microdilution method. The class given is functional.
Another assay has as its system Klebsiella pneumoniae. In words: Antibacterial activity against Klebsiella pneumonia by broth microdilution method. The class given is functional.
The test system of assay [6] is Pseudomonas aeruginosa. The assay can be described thus: Antibacterial activity against Pseudomonas aeruginosa ATCC 27853 by broth microdilution method. The class given is functional.
The next assay relates to Acinetobacter baumannii. In words: Antibacterial activity against Acinetobacter baumannii by broth microdilution method. Type of assay: functional.
The subject of assay [7] is Escherichia coli. The assay can be described thus: Antibacterial activity against Escherichia coli by broth microdilution method. The class given is functional.
Assay [8] relates to Staphylococcus aureus. The assay can be described thus: Antibacterial activity against Staphylococcus aureus by broth microdilution method. The class given is functional.
Assay [9] has as its system Pseudomonas aeruginosa. The assay can be described thus: Antibacterial activity against Pseudomonas aeruginosa by broth microdilution method. The class given is functional.
In assay [10] the test system is Escherichia coli. In words: Antibacterial activity against Escherichia coli ATCC 25922 by broth microdilution method. Type of assay: functional.
Assay [11] has as its system Candida tropicalis. The assay can be described thus: Antifungal activity against Candida tropicalis. The class given is functional.
The test system of assay [12] is Candida tropicalis. The assay can be described thus: Fungicidal activity against Candida tropicalis by broth microdilution method. The class given is functional, organism-based.
For another assay, the system named is Candida parapsilosis. The assay can be described thus: Fungicidal activity against Candida parapsilosis ATCC 22019 assessed as […] by broth microdilution method.
Assay [13] relates to Enterococcus faecalis. In words: Bactericidal activity against Enterococcus faecalis by broth microdilution method. Type of assay: functional, organism-based.
For assay [14], the system named is Escherichia coli. The assay can be described thus: Antibacterial activity against Escherichia coli ATCC 25922 measured after 10 passages by broth microdilution method. The class given is functional, organism-based.
In assay [15] the test system is Escherichia coli. In words: Potency index, ratio of MIC of norfloxacin to MIC of compound for antibacterial activity against Escherichia coli ATCC 25922 by broth microdilution method. The class given is functional.
Assay [16] concerns Calf thymus DNA. The assay can be described thus: Binding affinity to calf thymus DNA assessed as hyperchromic effect by UV-Vis spectroscopy. Type of assay: nucleic-acid assay. The note with it: Bos taurus. Summed up:
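UV-Vis absorbance of the compound–DNA mixture is compared with the summed absorbances of free DNA and free compound. Hyperchromism is read as higher absorbance of the mixture than that sum.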

Assay [17] relates to Calf thymus DNA. In words: Binding affinity to calf thymus DNA assessed as reduction in neutral red-DNA complex formation by competitive binding assay. Type of assay: nucleic-acid assay. The conditions noted are these: Bos taurus.

Structures are written as SMILES. Converted amounts (≈) assume the structure as drawn. The source made the active and inactive calls. The calls are words filed in the database; no cut-off is given here.

Regarding `CCn1cc(C(=O)O)c(=O)c2cc(F)c(N3CCNCC3)cc21` [NORFLOXACIN], the result with Escherichia coli [1] was inactive. The minimum inhibitory concentration (MIC) – broadly, the lowest concentration found to suppress growth – in the assay on Staphylococcus aureus [2] was determined as 2 µg/mL (≈ 6.26 µM); in the assay on Staphylococcus aureus [3] it was 1 µg/mL (≈ 3.13 µM); in the assay on Staphylococcus aureus [4], 8 µg/mL (≈ 25.1 µM); against Enterococcus faecalis [5], 4 µg/mL (≈ 12.5 µM); against Klebsiella pneumoniae it was 4 µg/mL (≈ 12.5 µM); in the assay on Pseudomonas aeruginosa [6] it was 2 µg/mL (≈ 6.26 µM). Further, the MIC against Acinetobacter baumannii was 8 µg/mL (≈ 25.1 µM); against Escherichia coli [7] it was 16 µg/mL (≈ 50.1 µM); in the assay with Staphylococcus aureus [8], 1 µg/mL (≈ 3.13 µM); against Pseudomonas aeruginosa [9], 2 µg/mL (≈ 6.26 µM); against Escherichia coli [10] it was 8 µg/mL (≈ 25.1 µM).
Turning to `OC(Cn1cncn1)(Cn1cncn1)c1ccc(F)cc1F`, the outcome with Candida tropicalis [11] was Active.
Take `Cc1nccn1CCN1C(=O)C(=O)c2ccccc21`: the MIC in the assay with Staphylococcus aureus [2] turned out to be 256 µg/mL (≈ 1000 µM); in the assay with Staphylococcus aureus [3] it was 128 µg/mL (≈ 501 µM); against Staphylococcus aureus [4], 128 µg/mL (≈ 501 µM); against Enterococcus faecalis [5], 128 µg/mL (≈ 501 µM); in the assay on Klebsiella pneumoniae, 64 µg/mL (≈ 251 µM); against Pseudomonas aeruginosa [6], 128 µg/mL (≈ 501 µM). The minimal inhibitory concentration (MIC) came to 32 µg/mL (≈ 125 µM) in the assay on Acinetobacter baumannii; 256 µg/mL (≈ 1000 µM) with Escherichia coli [7]; 128 µg/mL (≈ 501 µM) in the assay on Staphylococcus aureus [8]; 128 µg/mL (≈ 501 µM) against Pseudomonas aeruginosa [9]; 128 µg/mL (≈ 501 µM) in the assay on Escherichia coli [10].
Take `O=C(CC1(O)C(=O)N(CCn2cncn2)c2ccccc21)c1ccccc1` (stereo unspecified): the minimal inhibitory concentration (MIC) in the assay on Staphylococcus aureus [2] was 256 µg/mL (≈ 706 µM); in the assay with Staphylococcus aureus [3] it was 256 µg/mL (≈ 706 µM); in the assay on Staphylococcus aureus [4] it was 128 µg/mL (≈ 353 µM); with Enterococcus faecalis [5], 256 µg/mL (≈ 706 µM); against Klebsiella pneumoniae it was 256 µg/mL (≈ 706 µM); with Pseudomonas aeruginosa [6] it was 512 µg/mL (≈ 1410 µM). Moreover, the MIC against Acinetobacter baumannii came to 64 µg/mL (≈ 177 µM); against Escherichia coli [7], 256 µg/mL (≈ 706 µM); against Staphylococcus aureus [8], 128 µg/mL (≈ 353 µM); in the assay with Pseudomonas aeruginosa [9], 512 µg/mL (≈ 1410 µM); in the assay on Escherichia coli [10], 512 µg/mL (≈ 1410 µM).
As for `Cc1cc2ncn(CCN3C(=O)C(=O)c4ccccc43)c2cc1C`, the MIC with Staphylococcus aureus [2] worked out at 128 µg/mL (≈ 401 µM); against Staphylococcus aureus [3] it was 256 µg/mL (≈ 802 µM); against Staphylococcus aureus [4], 128 µg/mL (≈ 401 µM); with Enterococcus faecalis [5], 256 µg/mL (≈ 802 µM); in the assay on Klebsiella pneumoniae, 128 µg/mL (≈ 401 µM); with Pseudomonas aeruginosa [6], 256 µg/mL (≈ 802 µM). Also, the minimum inhibitory concentration (MIC) in the assay on Acinetobacter baumannii turned out to be 32 µg/mL (≈ 100 µM); against Escherichia coli [7], 256 µg/mL (≈ 802 µM); in the assay with Staphylococcus aureus [8], 256 µg/mL (≈ 802 µM); in the assay with Pseudomonas aeruginosa [9] it was 256 µg/mL (≈ 802 µM); with Escherichia coli [10], 256 µg/mL (≈ 802 µM).
As for `CC(=O)/C=C1\C(=O)N(CCn2cncn2)c2ccccc21`, the result with Candida tropicalis [12] and in the assay on Enterococcus faecalis [13] was inactive. The MIC came to 64 µg/mL (≈ 227 µM) in the assay on Staphylococcus aureus [2]; 128 µg/mL (≈ 453 µM) with Staphylococcus aureus [3]; 128 µg/mL (≈ 453 µM) against Staphylococcus aureus [4]; 32 µg/mL (≈ 113 µM) in the assay with Enterococcus faecalis [5]; 32 µg/mL (≈ 113 µM) against Klebsiella pneumoniae; 32 µg/mL (≈ 113 µM) with Pseudomonas aeruginosa [6]. Also, the MIC in the assay on Acinetobacter baumannii is 64 µg/mL (≈ 227 µM); with Escherichia coli [7], 64 µg/mL (≈ 227 µM); in the assay on Staphylococcus aureus [8], 64 µg/mL (≈ 227 µM); in the assay on Pseudomonas aeruginosa [9], 32 µg/mL (≈ 113 µM); in the assay on Escherichia coli [10], 1 µg/mL (≈ 3.54 µM); against Candida tropicalis [11] it was 8 µg/mL (≈ 28.3 µM). The Ratio with Candida parapsilosis worked out at 4; in the assay on Escherichia coli [15] it was 8. Besides, the result in the assay on Escherichia coli [14], with Calf thymus DNA [16] and in the assay with Calf thymus DNA [17] was Active.
`O=C(CC1(O)C(=O)N(CCn2cncn2)c2ccccc21)c1ccc(Cl)cc1` (stereo unspecified): the MIC in the assay with Staphylococcus aureus [2] is 128 µg/mL (≈ 323 µM); against Staphylococcus aureus [3] it was 256 µg/mL (≈ 645 µM); in the assay with Staphylococcus aureus [4], 128 µg/mL (≈ 323 µM); in the assay with Enterococcus faecalis [5], 256 µg/mL (≈ 645 µM); against Klebsiella pneumoniae it was 256 µg/mL (≈ 645 µM); with Pseudomonas aeruginosa [6], 128 µg/mL (≈ 323 µM). Further, the MIC came out at 64 µg/mL (≈ 161 µM) with Acinetobacter baumannii; 128 µg/mL (≈ 323 µM) in the assay with Escherichia coli [7]; 128 µg/mL (≈ 323 µM) against Staphylococcus aureus [8]; 512 µg/mL (≈ 1290 µM) in the assay with Pseudomonas aeruginosa [9]; 512 µg/mL (≈ 1290 µM) against Escherichia coli [10].
